The target in data set [1] is T1, Renin (Homo sapiens, UniProt P00797).
T1 sequence (P00797 whole entry): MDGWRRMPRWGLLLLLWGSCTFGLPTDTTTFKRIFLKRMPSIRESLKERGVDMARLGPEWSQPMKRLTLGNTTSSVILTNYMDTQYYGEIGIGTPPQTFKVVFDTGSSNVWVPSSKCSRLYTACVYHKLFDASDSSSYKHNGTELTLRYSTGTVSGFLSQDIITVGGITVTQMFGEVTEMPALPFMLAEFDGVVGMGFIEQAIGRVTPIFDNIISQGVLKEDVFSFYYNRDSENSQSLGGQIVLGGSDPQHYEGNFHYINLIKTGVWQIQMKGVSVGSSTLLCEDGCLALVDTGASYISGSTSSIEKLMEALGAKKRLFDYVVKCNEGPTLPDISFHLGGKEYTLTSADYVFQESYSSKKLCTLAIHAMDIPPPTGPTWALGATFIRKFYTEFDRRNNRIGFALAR
Nature of the data set: Tested in vitro for its ability to inhibit the human plasma renin. Type of data set: cell-free. An outline of the steps: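 IC50 against renin in plasma from the named species (dog, ferret, human, rat); single determination in most cases.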

In data set [2] the target is T1, Renin. Nature of the data set: Tested in vitro for its ability to inhibit the human plasma renin at pH of 7.4. Type of data set: cell-free.
Data set [3] in a line: Partition coefficient (logD6.5). The following applies: octanol/water, pH 6.5.
The nature of data set [4]: Partition coefficient (logD7.4). The following applies: octanol/water, pH 7.4.

In ChEMBL document CHEMBL1127457, “Nonpeptide renin inhibitors with good intraduodenal bioavailability and efficacy in dog” (J Med Chem, 1994) one finds IC50 and logD data, which are given here for 32 compounds.

One may read the pIC50 as −log10 of the IC50, conventionally taken in molar units. A low value points to a large IC50. The term logD denotes lipophilicity at a set pH, counting ionised and neutral species. A high value points to a more lipophilic compound.

SMILES strings stand for the structures. pIC50: −log10 of the molar value.

Turning to `CCCC[C@H](O[C@@H](Cc1ccccc1)C(=O)N1CCC(OCOC)CC1)C(=O)N[C@@H](CC1CCCCC1)[C@@H](O)C[C@H](C(=O)NCCCNC(=NC#N)SC)C(C)C`, at Renin [1], the negative logarithm of the IC50 (pIC50) was 8.89.

The compound `CCCC[C@H](O[C@@H](Cc1ccccc1)C(=O)N1CCC(OCOC)CC1)C(=O)N[C@@H](CC1CCCCC1)[C@@H](O)C[C@H](C(=O)NCCNC(N)=NC#N)C(C)C` showed a pIC50 on Renin [2] of 8.74. In addition, the logD in data set [3] and in data set [4] was greater than 5 each time.

For the compound `CCCC[C@H](O[C@@H](Cc1ccccc1)C(=O)N1CCC(OCOC)CC1)C(=O)N[C@@H](CC1CCCCC1)[C@@H](O)C[C@H](C(=O)NCCNc1n[nH]c(N)n1)C(C)C`, the pIC50 against Renin [2] was 8.96. Moreover, the values for the logD in data set [3] and in data set [4] were 3.9 and 4, respectively.

Consider `CCCC[C@H](O[C@@H](Cc1ccccc1)C(=O)N1CCC(OCOC)CC1)C(=O)N[C@@H](CC1CCCCC1)[C@@H](O)C[C@H](C(=O)NCCN)C(C)C`, for which, at Renin [2], the pIC50 was 8.41.

Compound `CCCC[C@H](O[C@@H](Cc1ccccc1)C(=O)N1CCC(OCOC)CC1)C(=O)N[C@@H](CC1CCCCC1)[C@@H](O)C[C@H](C(=O)NCCCNc1nnc(N)[nH]1)C(C)C` showed a pIC50 at Renin [2] of 8.77. Besides, the figures for the logD in data set [3] and in data set [4] were 4.3 and 4.2, respectively.

As to `CCCC[C@H](N[C@@H](Cc1ccccc1)C(=O)N1CCC(OCOC)CC1)C(=O)N[C@@H](CC1CCCCC1)[C@@H](O)C[C@H](C(=O)NCC(=O)O)C(C)C`, the negative-log IC50 (pIC50) on Renin [1] is 7.92. Besides, the logD in data set [3] was 2.3; in data set [4], 2.8.

In the case of `CCCC[C@H](N[C@@H](Cc1ccccc1)C(=O)N1CCC(OCOC)CC1)C(=O)N[C@@H](CC1CCCCC1)[C@@H](O)C[C@H](C(=O)NCC(C)(C)N)C(C)C`, the pIC50 against Renin [1] is 7.92.

Turning to `CCCC[C@H](N[C@@H](Cc1ccccc1)C(=O)N1CCC(OCOC)CC1)C(=O)N[C@@H](CC1CCCCC1)[C@@H](O)C[C@H](C(=O)NCC(=O)OCc1ccccc1)C(C)C`, at Renin [1], the pIC50 is 7.68. Compared with the last compound, the pIC50 is 0.24 log units lower.

`CCCC[C@H](O[C@@H](Cc1ccccc1)C(=O)N1CCC(OCOC)CC1)C(=O)N[C@@H](CC1CCCCC1)[C@@H](O)C[C@H](C(=O)NCCC/N=C(/NC)NC#N)C(C)C` had a pIC50 on Renin [2] of 8.89. For the same compound, the logD in data set [3] and in data set [4] was 4.4 each time.

In turn, `CCCC[C@H](O[C@@H](Cc1ccccc1)C(=O)N1CCC(OCOC)CC1)C(=O)N[C@@H](CC1CCCCC1)[C@@H](O)C[C@H](C(=O)NCCNc1noc(N)n1)C(C)C` showed a negative-log IC50 (pIC50) against Renin [2] of 8.51. In addition, the logD in data set [3] came out at 4.5; in data set [4] it was 4.4.

Regarding `CCCC[C@H](O[C@@H](Cc1ccccc1)C(=O)N1CCC(OCOC)CC1)C(=O)N[C@@H](CC1CCCCC1)[C@@H](O)C[C@H](C(=O)NCCC(=O)OCC)C(C)C`, the negative logarithm of the IC50 (pIC50) at Renin [2] was 7.92.

For the compound `CCCC[C@H](O[C@@H](Cc1ccccc1)C(=O)N1CCC(OCOC)CC1)C(=O)N[C@@H](CC1CCCCC1)[C@@H](O)C[C@H](C(=O)NCCCCN)C(C)C`, at Renin [2], the pIC50 was 8.37.

For `CCCC[C@H](O[C@@H](Cc1ccccc1)C(=O)N1CCC(OCOC)CC1)C(=O)N[C@@H](CC1CCCCC1)[C@@H](O)C[C@H](C(=O)NCCCNC(C)=O)C(C)C`, on Renin [2], the negative logarithm of the IC50 (pIC50) was 8.62. Besides, the pH-dependent lipophilicity (logD) in data set [3] and in data set [4] was 4.3 throughout.

On to `CCCC[C@H](O[C@@H](Cc1ccccc1)C(=O)N1CCC(OCOC)CC1)C(=O)N[C@@H](CC1CCCCC1)[C@@H](O)C[C@H](C(=O)NCC(C)(C)N1CCOCC1)C(C)C`, for which, at Renin [2], the pIC50 is 8.23. For the same compound, the logD in data set [3] and in data set [4] was greater than 5 in each case.

`CCCC[C@H](O[C@@H](Cc1ccccc1)C(=O)N1CCC(OCOC)CC1)C(=O)N[C@@H](CC1CCCCC1)[C@@H](O)C[C@H](C(=O)NCCCNC(=O)OCc1ccccc1)C(C)C` had a pIC50 at Renin [2] of 8.37.

With `CCCC[C@H](O[C@@H](Cc1ccccc1)C(=O)N1CCC(OCOC)CC1)C(=O)N[C@@H](CC1CCCCC1)[C@@H](O)C[C@H](C(=O)NCCCNC(N)=O)C(C)C`, the pIC50 against Renin [2] was 8.70.

`CCCC[C@H](N[C@@H](Cc1ccccc1)C(=O)N1CCC(OCOC)CC1)C(=O)N[C@@H](CC1CCCCC1)[C@@H](O)C[C@H](C(=O)NCCC(=O)O)C(C)C`: the pIC50 on Renin [1] was 8.08.

Turning to `CCCC[C@H](O[C@@H](Cc1ccccc1)C(=O)N1CCC(OCOC)CC1)C(=O)N[C@@H](CC1CCCCC1)[C@@H](O)C[C@H](C(=O)NCCCN)C(C)C`, the pIC50 at Renin [2] was 8.35. The results for the logD in data set [3] and in data set [4] were 2.4 and 1.8, respectively.

On Renin [2], `CCCC[C@H](O[C@@H](Cc1ccccc1)C(=O)N1CCC(OCOC)CC1)C(=O)N[C@@H](CC1CCCCC1)[C@@H](O)C[C@H](C(=O)NCCCNC(N)=S)C(C)C` gave a pIC50 of 8.60.

In turn, `CCCC[C@H](O[C@@H](Cc1ccccc1)C(=O)N1CCC(OCOC)CC1)C(=O)N[C@@H](CC1CCCCC1)[C@@H](O)C[C@H](C(=O)NCCNC(C)=O)C(C)C` had a pIC50 against Renin [2] of 8.59.

In turn, `CCCC[C@H](N[C@@H](Cc1ccccc1)C(=O)N1CCC(OCOC)CC1)C(=O)N[C@@H](CC1CCCCC1)[C@@H](O)C[C@H](C(=O)NCCCN)C(C)C` had a negative-log IC50 (pIC50) against Renin [1] of 8.02. For the same compound, the logD turned out to be 2.7 in data set [3] and 3.3 in data set [4].

On Renin [1], `CCCC[C@H](N[C@@H](Cc1ccccc1)C(=O)N1CCC(OCOC)CC1)C(=O)N[C@@H](CC1CCCCC1)[C@@H](O)C[C@H](C(=O)NCCCNCCO)C(C)C` showed a pIC50 of 8.10. For the same compound, the logD in data set [3] came to 2.9; in data set [4], 3.5.

On to `CCCC[C@H](O[C@@H](Cc1ccccc1)C(=O)N1CCC(OCOC)CC1)C(=O)N[C@@H](CC1CCCCC1)[C@@H](O)C[C@H](C(=O)NCCNC(=O)OCc1ccccc1)C(C)C`, for which the pIC50 against Renin [2] is 7.96.

Consider `CCCC[C@H](O[C@@H](Cc1ccccc1)C(=O)N1CCC(OCOC)CC1)C(=O)N[C@@H](CC1CCCCC1)[C@@H](O)C[C@H](C(=O)NCCNC(N)=O)C(C)C`, for which the pIC50 at Renin [2] was 8.55. Compared with the last compound, the pIC50 is 0.59 log units higher.

Turning to `CCCC[C@H](O[C@@H](Cc1ccccc1)C(=O)N1CCC(OCOC)CC1)C(=O)N[C@@H](CC1CCCCC1)[C@@H](O)C[C@H](C(=O)NCCCCN1CCOCC1)C(C)C`, the pIC50 against Renin [2] was 8.48.

In the case of `CCCC[C@H](N[C@@H](Cc1ccccc1)C(=O)N1CCC(OCOC)CC1)C(=O)N[C@@H](CC1CCCCC1)[C@@H](O)C[C@H](C(=O)NCCNCCO)C(C)C`, the pIC50 at Renin [1] was 7.96.

Take `CCCC[C@H](N[C@@H](Cc1ccccc1)C(=O)N1CCC(OCOC)CC1)C(=O)N[C@@H](CC1CCCCC1)[C@@H](O)C[C@H](C(=O)NCCNC(=O)OCc1ccccc1)C(C)C`: on Renin [1], the pIC50 was 7.77.

`CCCC[C@H](N[C@@H](Cc1ccccc1)C(=O)N1CCC(OCOC)CC1)C(=O)N[C@@H](CC1CCCCC1)[C@@H](O)C[C@H](C(=O)NCCC(=O)OCc1ccccc1)C(C)C`: the pIC50 against Renin [1] is 7.64.

On to `CCCC[C@H](N[C@@H](Cc1ccccc1)C(=O)N1CCC(OCOC)CC1)C(=O)N[C@@H](CC1CCCCC1)[C@@H](O)C[C@H](C(=O)NCCN)C(C)C`, for which the pIC50 at Renin [1] was 8.01.

Turning to `CCCC[C@H](N[C@@H](Cc1ccccc1)C(=O)N1CCC(OCOC)CC1)C(=O)N[C@@H](CC1CCCCC1)[C@@H](O)C[C@H](C(=O)NCC[N+]1([O-])CCOCC1)C(C)C`, the pIC50 against Renin [1] is 8.08.

With `CCCC[C@H](O[C@@H](Cc1ccccc1)C(=O)N1CCC(OCOC)CC1)C(=O)N[C@@H](CC1CCCCC1)[C@@H](O)C[C@H](C(=O)NCCC(=O)O)C(C)C`, the negative-log IC50 (pIC50) against Renin [1] was 8.17. The pH-dependent lipophilicity (logD) in data set [3] worked out at 1.9; in data set [4], 2.8.

Take `CCCC[C@H](O[C@@H](Cc1ccccc1)C(=O)N1CCC(OCOC)CC1)C(=O)N[C@@H](CC1CCCCC1)[C@@H](O)C[C@H](C(=O)NCc1nn[nH]n1)C(C)C`: on Renin [2], the pIC50 is 8.08.
